Compounds with a hit are over-represented: about 2.3% of the library has one in this group of screens.
TRPC4 agonist – opens the mouse TRPC4 cation channel; B-score at 10 µM; actives 0.49% (n = 310,000); HEK293 TRPC4beta/mu-opioid, Fluo4 calcium fluorescence; active compounds read high;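 active means B-score above 5 SD of library B-scores, and initial fluorescence ratio not above library mean plus 5 SD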;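 further: positive B-score marks a calcium rise read as TRPC4 activation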
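System: HEK293 cells stably co-expressing mouse TRPC4beta and mu-opioid receptor; Schedule: Fluo4 dye loading 45 min at room temperature, 110 s recording; Detection: Fluo4 fluorescence, kinetic; Evaluation: B-scored integrated calcium fluorescence ratio; Controls: buffer (low) and maximal DAMGO (high).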
TRPC4 block – inhibitors of mouse TRPC4 channel. Q9QUQ5. HEK293 TRPC4beta/mu-opioid, DAMGO-evoked Fluo4 calcium flux; active compounds read low. B-score at 10 µM. actives 0.39% (n = 300,000). AID 2247;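 active means B-score over 3 SD under the library average, no early fluorescence shift, positive overall ratio signal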
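Test system – stable TRPC4beta/mu-opioid receptor HEK293 cells · Probe or stimulus – DAMGO, a submaximal dose followed by a maximal one · Dosing – one concentration per compound · Signal – Fluo4 calcium fluorescence by kinetic imaging, 5 s 1 Hz baseline · Evaluation – per-well B score of integrated baseline-normalized Fluo4 ratio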
TRPC6 inh – blocks the mouse TRPC6 cation channel; actives 1.1% (n = 310,000); HEK293-TRPC6, membrane potential dye, ACh-evoked depolarization; active compounds read low; B-score at 10 µM;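 active means B-score under library mean minus 3 SD, initial fluorescence not abnormally high, positive integrated signal ratio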;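 further: B-score derived from integrated fluorescence ratio over the kinetic read; more negative B-score means stronger inhibition of depolarization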
Target sequence (Q61143 whole entry, looked up): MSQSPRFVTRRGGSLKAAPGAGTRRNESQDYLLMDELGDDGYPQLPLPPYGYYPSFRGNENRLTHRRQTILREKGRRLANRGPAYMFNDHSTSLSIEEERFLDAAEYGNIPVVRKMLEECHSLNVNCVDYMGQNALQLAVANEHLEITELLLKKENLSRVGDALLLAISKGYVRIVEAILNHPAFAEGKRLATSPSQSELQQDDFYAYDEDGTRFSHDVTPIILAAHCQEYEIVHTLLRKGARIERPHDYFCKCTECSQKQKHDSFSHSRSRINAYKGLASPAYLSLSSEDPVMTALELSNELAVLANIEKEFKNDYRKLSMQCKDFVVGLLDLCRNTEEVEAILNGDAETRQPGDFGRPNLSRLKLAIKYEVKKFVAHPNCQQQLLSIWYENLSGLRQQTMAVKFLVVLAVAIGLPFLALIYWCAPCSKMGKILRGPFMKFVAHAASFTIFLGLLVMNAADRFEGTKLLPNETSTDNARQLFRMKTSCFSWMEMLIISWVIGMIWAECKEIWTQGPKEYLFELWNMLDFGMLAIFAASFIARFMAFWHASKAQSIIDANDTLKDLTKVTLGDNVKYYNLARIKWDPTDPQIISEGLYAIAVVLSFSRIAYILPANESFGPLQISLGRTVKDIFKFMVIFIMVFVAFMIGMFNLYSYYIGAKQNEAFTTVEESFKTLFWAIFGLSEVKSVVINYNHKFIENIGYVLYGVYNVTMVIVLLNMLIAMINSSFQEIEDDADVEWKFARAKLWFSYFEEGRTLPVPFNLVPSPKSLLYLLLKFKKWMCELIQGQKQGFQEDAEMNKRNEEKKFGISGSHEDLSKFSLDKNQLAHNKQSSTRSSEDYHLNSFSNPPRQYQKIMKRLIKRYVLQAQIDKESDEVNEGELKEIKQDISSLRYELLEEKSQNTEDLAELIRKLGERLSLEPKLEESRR
TRPC6 act – activates the mouse TRPC6 cation channel; actives 0.13% (n = 310,000); B-score at 10 µM; Q61143; HEK293-TRPC6 membrane potential dye fluorescence; active compounds read high;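 active means B-score of the integrated fluorescence ratio above library mean plus 3 SD, and starting fluorescence ratio within library mean plus 5 SD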;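 further: higher score means more depolarization so channel activation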
TRPC4 potent – allosterically enhances the mouse TRPC4 cation channel; Q9QUQ5; HEK293 TRPC4beta/mu-opioid, DAMGO EC20, Fluo-4 Ca2+ flux; active compounds read high; B-score at 10 µM; actives 0.42% (n = 310,000);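 active means B-score of calcium response area above 5 SD of library B-scores, with initial fluorescence ratio within 5 SD of library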;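 further: B-score of integrated fluorescence ratio over time as area under calcium response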
TRPC4 sel inh 2 – second selectivity test of TRPC6 inhibitors: effect on mouse TRPC4 | shares compounds with TRPC6 inh | HEK293 TRPC4/MOR, membrane potential dye fluorescence; channel activated by saturating DAMGO dose | inhibition, % at 10 µM | actives 42% (n = 920);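 active means compounds whose fluorescence signal differed from control wells by over 3 SD, either direction, in both duplicate plates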
TRPC4 spec – tests whether TRPC6 inhibitors also affect mouse TRPC4; shares compounds with TRPC6 inh; actives 61% (n = 920); AID 2777; activity change, negative = inhibition, % at 10 µM; HEK293 TRPC4/mu-opioid, membrane potential fluorescence;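 active means rise or fall in signal beyond 3 SD of buffer-only wells in both replicate plates, either sign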;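 further: integrated kinetic ratio of fluorescence range over baseline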
HEK293 MPD ctr 2-1 – second counter-screen for TRPC6 inhibitors: parental HEK293 cells; shares compounds with TRPC6 inh; parental HEK293 membrane potential dye fluorescence; maximal acetylcholine challenge after compound addition; signal change vs control, % at 10 µM; actives 31% (n = 920); AID 2779;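 active means membrane potential signal moving either way by over 3 SD of the maximum-effect control, in both duplicate plates, meaning non-specific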
HEK293 MPD ctr-1 – checks TRPC6 inhibitor effects in parental HEK293 cells; shares compounds with TRPC6 inh; parental HEK293 membrane potential dye fluorescence; membrane potential signal change, % at 10 µM; actives 60% (n = 920);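 active means membrane potential signal shifting up or down by more than 3 SD of buffer-only wells, on both duplicate plates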
HEK293 MPD ctr-2 – checks TRPC6 modulator effects in parental HEK293 cells. shares compounds with TRPC6 inh. membrane potential signal change, % at 10 µM. AID 488924. actives 51% (n = 2,400). membrane potential dye fluorescence;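 active means membrane potential signal moves up or down beyond 5 SD from buffer-only wells, on both duplicate plates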
HEK293 MPD ctr 2-2 – second check of TRPC6 modulator effects in parental HEK293 cells. shares compounds with TRPC6 inh. membrane potential dye fluorescence; after compound, maximal acetylcholine stimulation. inhibition, % at 10 µM. actives 14% (n = 2,400);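 active means membrane potential signal drops by more than 5 SD from the mean control signal, in both duplicate plates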;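 further: plate controls were acetylcholine ECmax control wells for no effect and buffer only wells for full effect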
TRPC4/MOR mod – tests whether TRPC6 modulators also affect mouse TRPC4. AID 488927. shares compounds with TRPC6 inh. percent change from control (negative = decrease, positive = increase), % at 10 µM. HEK293 TRPC4/mu-opioid, membrane potential fluorescence. actives 69% (n = 2,400);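 active means membrane potential signal moved up or down beyond 5 SD of buffer control wells, in both duplicate plates, actives on both sides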;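 further: plate controls were assay buffer wells for no effect and DAMGO maximal-effect wells for full effect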
TRPC4 ctr inh 2 – second selectivity test of TRPC6 modulators against mouse TRPC4; shares compounds with TRPC6 inh; HEK293 TRPC4/mu-opioid, membrane potential dye fluorescence; stimulated with maximal-effect DAMGO; inhibition, % at 10 µM; actives 55% (n = 2,400); AID 488928;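 active means drop in membrane potential signal beyond 5 SD of the control wells in both duplicate plates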;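 further: TRPC4 counter screen for TRPC6 hits run under conditions tuned for TRPC6 not TRPC4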
TRPC6 block conf – confirmation of mouse TRPC6 inhibitors; shares compounds with TRPC6 inh; HEK293-TRPC6, membrane potential dye, ACh-evoked depolarization; inhibition, % at 10 µM; actives 43% (n = 3,300);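 active means fluorescence ratio falls more than 5 SD below the full-stimulation control mean, in both duplicate runs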;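 further: integrated fluorescence ratio of peak minus minimum over baseline after agonist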
TRPC6 act conf – mouse TRPC6 activator confirmation. activation, % at 10 µM. shares compounds with TRPC6 inh. actives 11% (n = 2,800). HEK293-TRPC6 membrane potential dye fluorescence, FDSS;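 active means ratio signal rise beyond 5 SD above unstimulated control wells' mean, seen in both duplicate runs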;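 further: plate controls were buffer EC0 wells for no effect and acetylcholine ECmax response for full effect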
Numbers without * were called inactive; i = inactive; . = no result shown; + = active, no number.

SMILES	TRPC4 agonist	TRPC4 block	TRPC6 inh	TRPC6 act	TRPC4 potent	TRPC6 block conf	TRPC6 act conf	others
Cc1cccc(C(=O)NNC(=O)c2ccc(S(=O)(=O)N3CCOCC3)cc2)c1	i	i	i	i	i	.	.
O=C(NCC1CCCO1)C1c2ccccc2C(=O)N1C1CCCCCCC1 (stereo unspecified)	i	i	i	i	i	.	.
CN(C)c1cc(NC(=O)CNC(C)(C)C)c2ccccc2n1	i	i	-9.2*	i	i	i	i	HEK293 MPD ctr-2=-192%*;HEK293 MPD ctr 2-2=i;TRPC4/MOR mod=-36%*;TRPC4 ctr inh 2=50%*
Cc1nc2ccccn2c1-c1ccnc(SCc2ccc(Cl)cc2)n1	i	i	i	i	i	.	.
CCCc1cc(=O)oc2cc(OCC(=O)N3CCc4ccccc43)ccc12	i	i	i	i	i	.	.
CC1CN(S(=O)(=O)c2ccc(C(=O)N(CCCN(C)C)c3nc4c(Cl)cccc4s3)cc2)CC(C)O1 (stereo unspecified)	i	i	-7.5*	i	i	i	i	HEK293 MPD ctr-2=i;HEK293 MPD ctr 2-2=i;TRPC4/MOR mod=-14%*;TRPC4 ctr inh 2=68%*
Cc1nn(-c2cc(N3CCCCCC3)ccc2[N+](=O)[O-])c(=O)c2ccccc12	i	i	i	i	i	.	.
CCOC(=O)C1NC(=O)CC1c1ccccc1 (stereo unspecified)	i	i	i	i	i	.	.
Cc1c(C(=O)OCCN2CCCCC2)oc2ccccc12	i	i	-8.6*	i	i	i	.	TRPC4 sel inh 2=i;TRPC4 spec=10%*;HEK293 MPD ctr 2-1=i;HEK293 MPD ctr-1=15%*
COC(=O)c1c(NC(=O)C(C)(C)C)sc2c1CCN(Cc1ccccc1)C2	i	i	i	i	i	.	.
O=C(/C=C/c1ccc(F)cc1)NC(=S)N1CCN(Cc2ccccc2)CC1	i	i	i	i	i	.	.
O=[N+]([O-])C1=CC=C2C(=NC3(CCCCC3)N2O)C1=NC1CCCCC1	i	i	i	i	i	.	.
COc1ccc(-c2[nH]n(-c3ccc([N+](=O)[O-])cc3)c(=O)c2C=NCCN2CCNCC2)cc1	i	i	-6.5*	i	i	50%*	i	HEK293 MPD ctr-2=-227%*;HEK293 MPD ctr 2-2=i;TRPC4/MOR mod=-42%*;TRPC4 ctr inh 2=50%*
NC(=O)CSc1nc2ccccc2c(=O)n1CCc1ccccc1	i	i	i	i	i	.	.
OCC1(CCCc2ccccc2)CCN(Cc2ccc(F)cc2)CC1	i	i	i	i	i	.	.
COc1cc2nc(N(CCCN(C)C)C(=O)c3ccc(S(=O)(=O)N4CCc5ccccc54)cc3)sc2cc1OC	i	i	i	i	i	.	.
CCOCCCNc1nc2nc3ccc(C)cn3c(=O)c2cc1C(=O)NCC1CCCO1 (stereo unspecified)	i	i	-5.5*	i	i	i	.	HEK293 MPD ctr-2=149%*;HEK293 MPD ctr 2-2=61%*;TRPC4/MOR mod=24%*;TRPC4 ctr inh 2=i
Clc1ccc(CNC2CCN(Cc3ccccc3)CC2)cc1	i	i	-6*	i	i	i	.	HEK293 MPD ctr-2=i;HEK293 MPD ctr 2-2=i;TRPC4/MOR mod=i;TRPC4 ctr inh 2=55%*
O=C(N=Nc1c(O)[nH]c2ccc(Cl)cc12)c1cc(-c2cccs2)nc2ccccc12	i	i	-5.7*	i	i	i	i	HEK293 MPD ctr-2=i;HEK293 MPD ctr 2-2=i;TRPC4/MOR mod=i;TRPC4 ctr inh 2=i
O=c1c2ccccc2oc2ccc(NCCCN3CCOCC3)cc12	i	i	i	i	i	.	.
CCCCCCN1C=C/C(=C\C=C(C#N)C#N)c2ccccc21	i	i	i	i	i	.	.
CN(C)CCCNc1nc2sc3c(c2c(=O)n1CCc1ccccc1)CCCCC3	i	i	-7*	i	i	i	i	TRPC4 sel inh 2=74%*;TRPC4 spec=-11%*;HEK293 MPD ctr 2-1=i;HEK293 MPD ctr-1=i
Cc1cc(N2CCN(C)CC2)nc(N2CCOCC2)n1	i	i	-5.7*	i	i	i	i	HEK293 MPD ctr-2=-246%*;HEK293 MPD ctr 2-2=i;TRPC4/MOR mod=-44%*;TRPC4 ctr inh 2=31%*
CCOc1cccc2sc(N(CCCN(C)C)C(=O)c3ccc(S(=O)(=O)N(C)c4ccccc4)cc3)nc12	i	i	-6.6*	i	i	i	i	HEK293 MPD ctr-2=i;HEK293 MPD ctr 2-2=i;TRPC4/MOR mod=i;TRPC4 ctr inh 2=71%*
O=C(Nc1ccc(Cl)c(S(=O)(=O)N2CCOCC2)c1)c1cn2ccccc2n1	i	i	i	i	i	.	.
CN(C)c1ccc(C(=O)NCCCSc2ccccc2)cc1	i	i	i	i	i	.	.
CCc1noc(C)c1C(=O)Nc1ccc(-c2nnc3n2CCCCC3)cc1	i	i	-5*	i	i	i	i	HEK293 MPD ctr-2=i;HEK293 MPD ctr 2-2=i;TRPC4/MOR mod=i;TRPC4 ctr inh 2=i
COc1ccc(C(=O)OCCN2CCCCC2)cc1	i	i	i	i	i	.	.
Cc1ccc(-c2nn(-c3cc(N4CCNCC4)ccc3[N+](=O)[O-])c(=O)c3ccccc23)cc1	i	i	-9.6*	i	i	i	i	TRPC4 sel inh 2=51%*;TRPC4 spec=-11%*;HEK293 MPD ctr 2-1=i;HEK293 MPD ctr-1=i

Source: PubChem (Johns Hopkins Ion Channel Center)
